ChEMBL document CHEMBL1154326 (J Med Chem, 2009)
Activity calls are given as the source filed them. The rule behind the calls is not given here.

Target: T1, Histamine H1 receptor (Homo sapiens, UniProt P35367)
Assay: Antagonist activity at human histamine H1 receptor expressed in Sf9 cells coexpressing RGS4 by steady-state GTPase assay
Type: functional
Details: not given
Outline: (§1)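 Antagonist-mode steady-state GTPase assay in Sf9 membranes: H1R coexpressed with RGS4; H2R as GsαS fusion; H3R coexpressed with Giα2/Gβ1γ2/RGS4; H4R as RGS19 fusion with Giα2/Gβ1γ2. […] MgCl2: H1R/H2R 1.0 mM, H3R/H4R 5.0 mM; H4R plus 100 mM NaCl. [γ-32P]GTP hydrolysis measured over 20 min at 25 °C. pKB from nonlinear sigmoidal fits; duplicate runs.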

T1 sequence (P35367 whole entry): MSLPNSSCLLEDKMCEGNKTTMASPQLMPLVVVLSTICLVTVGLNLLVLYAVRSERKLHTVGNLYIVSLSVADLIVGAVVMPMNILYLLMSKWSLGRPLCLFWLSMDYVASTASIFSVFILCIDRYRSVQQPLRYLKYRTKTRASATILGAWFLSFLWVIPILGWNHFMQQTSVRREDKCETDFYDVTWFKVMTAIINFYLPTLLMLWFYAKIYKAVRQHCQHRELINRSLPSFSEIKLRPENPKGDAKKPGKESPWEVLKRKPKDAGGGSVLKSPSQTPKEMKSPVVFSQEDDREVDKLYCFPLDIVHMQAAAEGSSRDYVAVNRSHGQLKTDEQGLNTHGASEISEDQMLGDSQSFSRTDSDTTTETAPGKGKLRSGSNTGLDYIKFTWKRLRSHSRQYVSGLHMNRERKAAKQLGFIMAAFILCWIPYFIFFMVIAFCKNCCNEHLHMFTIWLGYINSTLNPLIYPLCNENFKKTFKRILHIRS

Structure (SMILES)	pKb
CN/C(=N\C#N)NCCCCc1c[nH]cn1	< 5
Cc1ccc(S(=O)(=O)NC(=N)NCCCc2c[nH]cn2)cc1	< 5
N#C/N=C(/NCCCCc1c[nH]cn1)NCCSc1ccccc1	< 5
CC(C)CN/C(=N\C#N)NCCCCc1c[nH]cn1	< 5
N#C/N=C(/NCCCCc1c[nH]cn1)NCCCc1ccccc1	< 5
NC(=O)/N=C(/NCCCc1ccccc1)NCCCc1c[nH]cn1	< 5
CCN/C(=N\C#N)NCCCCc1c[nH]cn1	< 5
NC(=O)/N=C(/NCCCc1ccccc1)NCCc1c[nH]cn1	< 5
CC(CCN/C(=N\C#N)NCCCCc1c[nH]cn1)c1ccccc1 (centres undefined)	< 5
N#C/N=C(/NCCCc1ccccc1)NCCc1c[nH]cn1	< 5
CC(C)N/C(=N\C#N)NCCCCc1c[nH]cn1	< 5

Target: T2, Histamine H4 receptor (Homo sapiens, UniProt Q9H3N8)
Assay: Displacement of [3H]histamine from human histamine H4 receptor expressed in Sf9 cells
Details: not given
Outline: (§2)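 Competition binding on Sf9 membranes in 12.5 mM MgCl2, 1 mM EDTA, 75 mM Tris/HCl pH 7.4. Protein per tube: 50 μg (H1R, H3R), 120 μg (H4R), 250 μg (H2R). […] 60 min at 25 °C with shaking; PEI-treated GF/C filtration, cold washes, scintillation counting; one-site fits, duplicates.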

T2 sequence (Q9H3N8 whole entry): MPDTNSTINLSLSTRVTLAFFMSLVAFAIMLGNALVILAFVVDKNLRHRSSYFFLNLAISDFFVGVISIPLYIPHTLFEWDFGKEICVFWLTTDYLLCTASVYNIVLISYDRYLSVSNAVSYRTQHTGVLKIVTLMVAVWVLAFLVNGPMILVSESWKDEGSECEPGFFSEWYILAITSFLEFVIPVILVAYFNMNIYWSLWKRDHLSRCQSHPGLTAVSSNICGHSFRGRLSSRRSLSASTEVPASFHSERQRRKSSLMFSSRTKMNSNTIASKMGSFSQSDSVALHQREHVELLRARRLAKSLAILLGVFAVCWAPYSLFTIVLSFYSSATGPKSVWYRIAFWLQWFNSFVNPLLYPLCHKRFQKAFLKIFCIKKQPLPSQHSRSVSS

Structure (SMILES)	Ki
N#C/N=C(/NCCCCc1c[nH]cn1)NCCSc1ccccc1	57.5 nM

Target: T3, Histamine H2 receptor (Homo sapiens, UniProt P25021)
Assay: Agonist activity at human histamine H2 receptor expressed in Sf9 cells coexpressing GsalphaS protein by steady-state GTPase assay
Type: functional
Details: not given
Outline: (§3)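 Sf9 membranes (10-20 μg protein/tube), washed and resuspended in 10 mM Tris-HCl pH 7.4. H2R as hH2R-GsαS fusion; H3R coexpressed with Giα2, Gβ1γ2, RGS4; H4R as hH4R-RGS19 fusion with Giα2, Gβ1γ2. Buffer: 50 mM Tris/HCl pH 7.4, MgCl2 (H2R 1.0 mM; H3R/H4R 5.0 mM), 100 μM EDTA, 100 μM ATP, 100 nM GTP, 100 μM AppNHp, creatine phosphate/kinase, 0.2% BSA; H4R plus 100 mM NaCl.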

T3 sequence (P25021 whole entry): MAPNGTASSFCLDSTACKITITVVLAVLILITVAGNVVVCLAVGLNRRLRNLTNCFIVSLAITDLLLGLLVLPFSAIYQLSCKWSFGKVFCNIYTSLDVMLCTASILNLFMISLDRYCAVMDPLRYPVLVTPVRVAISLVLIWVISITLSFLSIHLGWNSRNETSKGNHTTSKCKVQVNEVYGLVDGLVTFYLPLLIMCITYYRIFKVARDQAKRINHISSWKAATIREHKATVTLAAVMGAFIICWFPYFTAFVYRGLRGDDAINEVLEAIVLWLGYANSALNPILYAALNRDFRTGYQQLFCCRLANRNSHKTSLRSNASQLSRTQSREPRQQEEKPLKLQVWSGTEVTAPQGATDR

Structure (SMILES)	EC50
N=C(NCCCc1c[nH]cn1)NS(=O)(=O)CCc1ccccc1	12000 nM
N#C/N=C(/NCCCc1c[nH]cn1)NCCSc1ccccc1	7240 nM
Cc1ccc(S(=O)(=O)NC(=N)NCCCc2c[nH]cn2)cc1	12000 nM
NC(=O)NC(=NCCCc1cnc[nH]1)NCCCCc1ccccc1	380 nM
NC(=O)N=C(NCCCCc1c[nH]cn1)NCCCc1ccccc1	437 nM
N#C/N=C(\NCCCCc1ccccc1)NCCCc1c[nH]cn1	8910 nM
NC(=O)NC(=NCCCc1cnc[nH]1)NCCCc1ccccc1	646 nM
Cc1nc[nH]c1CCN [4-METHYLHISTAMINE]	2880 nM
N#C/N=C(\NCCCc1ccccc1)NCCCc1c[nH]cn1	14100 nM
NC(=O)/N=C(/NCCCc1ccccc1)NCCc1c[nH]cn1	2000 nM
N#C/N=C(/NCCCc1ccccc1)NCCc1c[nH]cn1	> 10000 nM
N#CNC(=NCCc1cnc[nH]1)NCCCC1CCCCC1	3890 nM

Target: T2, Histamine H4 receptor
Assay: not given
Details: Sf9

Structure (SMILES)	Kinact
N/C(=N/CCc1ccc(I)cc1)SCCCc1cnc[nH]1	13 nM

Target: T2, Histamine H4 receptor
Assay: Agonist activity at human histamine H4 receptor expressed in Sf9 cells coexpressing RGS19 protein by steady-state GTPase assay
Type: functional
Details: not given
Outline: as §3

Structure (SMILES)	EC50	Activity
N#C/N=C(/NCCCc1c[nH]cn1)NCCSc1ccccc1	1290 nM	–
CN/C(=N\C#N)NCCCCc1c[nH]cn1	955 nM	–
NC(=O)/N=C(\NCCCCc1c[nH]cn1)NCCCc1ccccc1	–	inactive
N#C/N=C(/NCCCCc1c[nH]cn1)NCCSc1ccccc1	33.9 nM	–
CC(CCNC(=NCCCCc1cnc[nH]1)NC#N)c1ccccc1 (centres undefined)	141 nM	–
N#CNC(N)=NCCCCc1cnc[nH]1	170 nM	–
CC(C)CN/C(=N\C#N)NCCCCc1c[nH]cn1	120 nM	–
N#CNC(=NCCCCc1cnc[nH]1)NCCCc1ccccc1	151 nM	–
N#C/N=C(/NCCCCc1ccccc1)NCCc1c[nH]cn1	> 10000 nM	–
N#C/N=C(/NCCCCc1c[nH]cn1)NCCc1ccccc1	1100 nM	–
Cc1nc[nH]c1CCN [4-METHYLHISTAMINE]	70.8 nM	–
N#C/N=C(\NCCCc1ccccc1)NCCCc1c[nH]cn1	759 nM	–
CCN/C(=N\C#N)NCCCCc1c[nH]cn1	708 nM	–
CC(C)N/C(=N\C#N)NCCCCc1c[nH]cn1	331 nM	–

Target: T4, Histamine H3 receptor (Homo sapiens, UniProt Q9Y5N1)
Assay: Antagonist activity at human histamine H3 receptor expressed in Sf9 cells coexpressing Gialpha-2-Gbeta-1-gamma-2 and RGS4 proteins protein by steady-state GTPase assay
Type: functional
Details: not given
Outline: as §1

T4 sequence (Q9Y5N1 whole entry): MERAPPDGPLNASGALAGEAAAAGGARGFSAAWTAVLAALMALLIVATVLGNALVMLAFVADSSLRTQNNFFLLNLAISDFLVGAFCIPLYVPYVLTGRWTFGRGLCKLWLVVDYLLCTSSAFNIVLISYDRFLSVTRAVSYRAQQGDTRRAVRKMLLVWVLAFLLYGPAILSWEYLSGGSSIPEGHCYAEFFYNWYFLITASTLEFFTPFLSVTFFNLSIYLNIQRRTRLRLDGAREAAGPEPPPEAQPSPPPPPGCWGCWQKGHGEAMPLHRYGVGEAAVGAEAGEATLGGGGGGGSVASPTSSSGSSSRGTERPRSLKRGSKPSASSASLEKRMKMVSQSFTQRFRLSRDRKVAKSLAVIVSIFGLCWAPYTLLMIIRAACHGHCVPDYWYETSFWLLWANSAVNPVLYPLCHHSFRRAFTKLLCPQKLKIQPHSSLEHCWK

Structure (SMILES)	pKb
N=C(NCCCc1c[nH]cn1)NS(=O)(=O)CCc1ccccc1	6.57
CN/C(=N\C#N)NCCCCc1c[nH]cn1	5.68
Cc1ccc(S(=O)(=O)NC(=N)NCCCc2c[nH]cn2)cc1	6.11
NC(=O)/N=C(\NCCCCc1c[nH]cn1)NCCCc1ccccc1	6.44
N#C/N=C(/NCCCCc1c[nH]cn1)NCCSc1ccccc1	6
CC(C)CN/C(=N\C#N)NCCCCc1c[nH]cn1	5.47
N#C/N=C(/NCCCCc1c[nH]cn1)NCCCc1ccccc1	5.64
N#C/N=C(/NCCCCc1c[nH]cn1)NCCc1ccccc1	5.82
NC(=O)/N=C(/NCCCc1ccccc1)NCCCc1c[nH]cn1	6.23
N#C/N=C(\NCCCc1ccccc1)NCCCc1c[nH]cn1	5.72
CCN/C(=N\C#N)NCCCCc1c[nH]cn1	5.54
NC(=O)/N=C(/NCCCc1ccccc1)NCCc1c[nH]cn1	8.42
CC(CCN/C(=N\C#N)NCCCCc1c[nH]cn1)c1ccccc1 (centres undefined)	6.19
N#C/N=C(/NCCCc1ccccc1)NCCc1c[nH]cn1	5.18
CC(C)N/C(=N\C#N)NCCCCc1c[nH]cn1	5.49

Target: T3, Histamine H2 receptor
Assay: Antagonist activity at human histamine H2 receptor expressed in Sf9 cells coexpressing GsalphaS protein by steady-state GTPase assay
Details: not given

Structure (SMILES)	pKb
N#C/N=C(/NCCCCc1ccccc1)NCCc1c[nH]cn1	< 5

Species on record: Homo sapiens
Assay: Selectivity for human histamine H4 receptor over human histamine H3 receptor by steady-state GTPase assay
Details: not given

Structure (SMILES)	Selectivity ratio
N#C/N=C(/NCCCCc1c[nH]cn1)NCCSc1ccccc1	30

Target: T2, Histamine H4 receptor
Assay: Antagonist activity at human histamine H4 receptor expressed in Sf9 cells coexpressing RGS19 protein by steady-state GTPase assay
Type: functional
Details: not given
Outline: as §1

Structure (SMILES)	pKb
N=C(NCCCc1c[nH]cn1)NS(=O)(=O)CCc1ccccc1	5.85
Cc1ccc(S(=O)(=O)NC(=N)NCCCc2c[nH]cn2)cc1	5.85
NC(=O)/N=C(\NCCCCc1c[nH]cn1)NCCCc1ccccc1	7.07
N#C/N=C(\NCCCCc1ccccc1)NCCCc1c[nH]cn1	5.22
NC(=O)/N=C(/NCCCc1ccccc1)NCCCc1c[nH]cn1	6.77
NC(=O)/N=C(/NCCCc1ccccc1)NCCc1c[nH]cn1	5.89
N#C/N=C(/NCCCc1ccccc1)NCCc1c[nH]cn1	< 5

Target: T4, Histamine H3 receptor
Assay: Agonist activity at human histamine H3 receptor expressed in Sf9 cells coexpressing Gialpha-2-Gbeta-1-gamma-2 and RGS4 proteins protein by steady-state GTPase assay
Type: functional
Details: not given
Outline: as §3

Structure (SMILES)	EC50
N#CNC(N)=NCCCCc1cnc[nH]1	251 nM

Target: T1, Histamine H1 receptor
Assay: Displacement of [3H]mepyramine from human histamine H1 receptor expressed in Sf9 cells
Details: not given
Outline: as §2

Structure (SMILES)	Ki
N#C/N=C(/NCCCCc1c[nH]cn1)NCCSc1ccccc1	25700 nM

Target: T3, Histamine H2 receptor
Assay: Agonist activity at human histamine H2 receptor expressed in Sf9 cells coexpressing GsalphaS protein at 1 mM by steady-state GTPase assay
Type: functional
Details: not given

Structure (SMILES)	Activity
Cc1nc[nH]c1CCN [4-METHYLHISTAMINE]	inactive

Target: T2, Histamine H4 receptor
Assay: Agonist activity at human histamine H4 receptor expressed in Sf9 cell membrane coexpressing RGS19 protein by steady-state GTPase assay
Type: functional
Details: not given
Outline: as §3

Structure (SMILES)	Activity
N#C/N=C(/NCCCCc1c[nH]cn1)NCCSc1ccccc1	> 10 nM

Species on record: Homo sapiens
Assay: Selectivity for human histamine H4 receptor over human histamine H1 receptor by radioligand displacement assay
Details: not given

Structure (SMILES)	Selectivity ratio
N#C/N=C(/NCCCCc1c[nH]cn1)NCCSc1ccccc1	450

Target: T3, Histamine H2 receptor
Assay: Displacement of [3H]tiotidine from human histamine H2 receptor expressed in Sf9 cells
Details: not given
Outline: as §2

Structure (SMILES)	Ki
N#C/N=C(/NCCCCc1c[nH]cn1)NCCSc1ccccc1	4070 nM

Target: T4, Histamine H3 receptor
Assay: Displacement of [3H]N-alpah-methylhistamine from human histamine H3 receptor expressed in Sf9 cells
Details: not given
Outline: as §2

Structure (SMILES)	Ki
N#C/N=C(/NCCCCc1c[nH]cn1)NCCSc1ccccc1	525 nM

Species on record: Homo sapiens
Assay: Selectivity for human histamine H4 receptor over human histamine H2 receptor by radioligand displacement assay
Details: not given

Structure (SMILES)	Selectivity ratio
N#C/N=C(/NCCCCc1c[nH]cn1)NCCSc1ccccc1	70

Target: T3, Histamine H2 receptor
Assay: Antagonist activity at human histamine H2 receptor expressed in Sf9 cells coexpressing GsalphaS protein by steady-state GTPase assay
Type: functional
Details: not given
Outline: as §1

Structure (SMILES)	pKb
N#C/N=C(/NCCCc1c[nH]cn1)NCCSc1ccccc1	< 5
CN/C(=N\C#N)NCCCCc1c[nH]cn1	< 5
N#C/N=C(/NCCCCc1c[nH]cn1)NCCSc1ccccc1	< 5
N#C/N=C(\NCCCCc1ccccc1)NCCCc1c[nH]cn1	5.03
CC(C)CN/C(=N\C#N)NCCCCc1c[nH]cn1	< 5
N#C/N=C(/NCCCCc1ccccc1)NCCc1c[nH]cn1	< 5
N#C/N=C(/NCCCCc1c[nH]cn1)NCCCc1ccccc1	5.25
N#C/N=C(/NCCCCc1c[nH]cn1)NCCc1ccccc1	5
N#C/N=C(\NCCCc1ccccc1)NCCCc1c[nH]cn1	5.25
CCN/C(=N\C#N)NCCCCc1c[nH]cn1	< 5
CC(CCN/C(=N\C#N)NCCCCc1c[nH]cn1)c1ccccc1 (centres undefined)	< 5
CC(C)N/C(=N\C#N)NCCCCc1c[nH]cn1	< 5

Target: T1, Histamine H1 receptor
Assay: Agonist activity at human histamine H1 receptor expressed in Sf9 cells coexpressing RGS4 by steady-state GTPase assay
Type: functional
Details: not given

Structure (SMILES)	EC50
Cc1nc[nH]c1CCN [4-METHYLHISTAMINE]	15800 nM
